The values that follow come from ChEMBL document CHEMBL2146359, “HCV NS5A replication complex inhibitors. Part 2: investigation of stilbene prolinamides” (Bioorg Med Chem Lett, 2012).

The structures appear in SMILES notation. ≈ marks a conversion by molar mass, not a printed value.

Series [1] in a line: Oral bioavailability in rat at 1.8 mg/kg. The series is classed as ADME, organism-based. Conditions: in vivo.
Series [2] deals with Bovine viral diarrhea virus 1. Description: Antiviral activity against BVDV1. Conditions: Bovine viral diarrhea virus isolates and strains. The format is functional, organism-based.
Series [3] in a line: Half life in rat at 1.8 mg/kg, po and iv. The format is ADME, organism-based. Conditions: in vivo. Details: dose 1.8 mg/kg, route oral.
Series [4] in a line: AUC in rat at 1.8 mg/kg, po. The format is ADME, organism-based. More on the design: dose 1.8 mg/kg, route oral. Conditions: plasma.
The nature of series [5]: Solubility of the compound. The series is classed as physicochemical.
Series [6] is described as follows: Cmax in rat at 1.8 mg/kg, po and iv. The format is ADME, organism-based. Details: dose 1.8 mg/kg, route oral. Conditions: in vivo.
Series [7] deals with Rattus norvegicus. Description: Volume of distribution at steady state in rat at 1.8 mg/kg, po and iv. The series is classed as ADME, organism-based. More on the design: dose 1.8 mg/kg, route oral. Conditions: in vivo.
A short description of series [8]: Metabolic stability in rat liver microsomes assessed as compound remaining after 10 mins. Conditions: read-out: Stability. The series is classed as ADME, Microsome. (In general: Liver microsomes are a subcellular fraction often used to study metabolism.)
A short description of series [9]: AUC in rat at 1.8 mg/kg, iv. The format is ADME, organism-based. More on the design: dose 1.8 mg/kg, route intravenous. Conditions: plasma.
The next series concerns Hepatitis C virus. Description: Antiviral activity against HCV genotype 1b infected in human Huh7 cells assessed as inhibition of viral replication by FRET assay. The series is classed as functional, organism-based, Hepacivirus hominis. Conditions: Huh-7. Put shortly:
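Replicon potency values are the means of at least two experiments.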

Series [10] is described as follows: Cytotoxicity against human HuH7 cells after 72 hrs by Alamar Blue assay. The format is cell-based. Conditions: Huh-7 cells. (In general: Resazurin is reduced to fluorescent resorufin, in cell work by metabolically active cells.)
A short description of series [11]: Half life in rat at 2.5 mg/kg, po and iv. The format is ADME, organism-based. More on the design: dose 2.5 mg/kg, route oral. Conditions: in vivo.
In series [12] the test system is Rattus norvegicus. Description: Volume of distribution at steady state in rat at 2.5 mg/kg, po and iv. The series is classed as ADME, organism-based. More on the design: dose 2.5 mg/kg, route oral. Conditions: in vivo.
Series [13] has as its system Rattus norvegicus. Description: AUC in rat at 2.5 mg/kg, iv. The format is ADME, organism-based, Plasma. More on the design: dose 2.5 mg/kg, route intravenous. Conditions: in vivo.
Series [14] is described as follows: Permeability across human Caco2 cells. The series is classed as ADME, cell-based. Conditions: Caco-2, read-out: permeability. For orientation: Caco-2 monolayers are a common model of the intestinal barrier.
A short description of series [15]: Half life in rat at 1.6 mg/kg, po and iv. The series is classed as ADME, organism-based. Details: dose 1.6 mg/kg, route oral. Conditions: in vivo.
Series [16] in a line: AUC in rat at 1.6 mg/kg, iv. Details: dose 1.6 mg/kg, route intravenous. Conditions: plasma. The series is classed as ADME, organism-based.
The subject of series [17] is Rattus norvegicus. The series is described as follows: Volume of distribution at steady state in rat at 1.6 mg/kg, po and iv. More on the design: dose 1.6 mg/kg, route oral. Conditions: in vivo. The series is classed as ADME, organism-based.
The nature of series [18]: AUC in rat at 2.8 mg/kg, iv. The format is ADME, organism-based. More on the design: dose 2.8 mg/kg, route intravenous. Conditions: plasma.
Series [19] can be described thus: Oral bioavailability in rat at 2.8 mg/kg. The series is classed as ADME, organism-based. Conditions: in vivo.
In series [20] the test system is Rattus norvegicus. The series is described as follows: Volume of distribution at steady state in rat at 2.8 mg/kg, po and iv. Details: dose 2.8 mg/kg, route oral. Conditions: in vivo. The series is classed as ADME, organism-based.
Series [21] in a line: Half life in rat at 2.8 mg/kg, po and iv. Conditions: in vivo. More on the design: dose 2.8 mg/kg, route oral. The format is ADME, organism-based.
Series [22] can be described thus: AUC in rat at 2.8 mg/kg, po. Conditions: plasma. The format is ADME, organism-based. More on the design: dose 2.8 mg/kg, route oral.
Series [23] in a line: Cmax in rat at 2.8 mg/kg, po and iv. The series is classed as ADME, organism-based. Conditions: in vivo. Details: dose 2.8 mg/kg, route oral.

`O=C(Nc1ccc(/C=C/c2ccc(NC(=O)[C@@H]3CCCN3C(=O)OCc3ccccc3)cc2)cc1)[C@@H]1CCCN1C(=O)OCc1ccccc1`: the bioavailability (usually dose-corrected exposure relative to a reference, in per cent) in [1] stood at 2%. The EC50 (as a rule, the concentration giving half of the maximal effect) was more than 10 µM in [2] and 0.00897 µM in the series on Hepatitis C virus. Moreover, the half-life (commonly how long it takes for the measured level to halve) in series [3] is 4.6 h. The AUC (usually concentration integrated over time) was 37 ng·h/mL in series [4] and 1620 ng·h/mL in [9]. In [5], the solubility (usually the concentration that dissolves in the medium under given conditions) is less than 1 µg/mL. Further, the Cmax – broadly, the peak of the concentration-time curve – in [6] came to 4 ng/mL. This compound yielded a Vdss in the series with Rattus norvegicus [7] of 4.3 L/kg. The remaining at 10 min in [8] was 77%. Further, the CC50 (in general, the concentration giving 50% cytotoxicity) at 72 h in [10] is more than 10 µM.
`CC(=O)N1CCC[C@H]1C(=O)Nc1ccc(/C=C/c2ccc(NC(=O)[C@@H]3CCCN3C(=O)Cc3ccccc3)cc2)cc1`: the half-life in [11] is 5.2 h. Moreover, the figures for the EC50 (in series [2]; in the series with Hepatitis C virus) were more than 10 µM and 0.0015 µM, respectively. The Vdss with Rattus norvegicus [12] stood at 1.2 L/kg. The same compound showed an AUC in the series on Rattus norvegicus [13] of 101535 ng·h/mL. The Papp in [14] was less than 1.5 ×10⁻⁶ cm/s. Moreover, the remaining at 10 min in series [8] came to 82%. The CC50 at 72 h in series [10] was more than 10 µM.
Take `O=C(Nc1ccc(/C=C/c2ccc(NC(=O)[C@@H]3C[C@@H](O)CN3C(=O)OCc3ccccc3)cc2)cc1)[C@@H]1C[C@@H](O)CN1C(=O)OCc1ccccc1`: the EC50 in series [2] was more than 10 µM; in the series with Hepatitis C virus it was 0.0289 µM. For the same compound, the half-life in series [15] was 6.4 h. Besides, the Papp in series [14] worked out at 3.5 ×10⁻⁶ cm/s. In series [8], the remaining at 10 min amounted to 99%. The same compound displayed an AUC in series [16] of 2450 ng·h/mL. This compound also registered a Vdss in the series on Rattus norvegicus [17] of 1 L/kg. For the same compound, in series [10], the CC50 at 72 h was more than 10 µM.
For the compound `O=C(Nc1ccc(/C=C/c2ccc(NC(=O)[C@@H]3CCCN3C(=O)Cc3cccnc3)cc2)cc1)[C@@H]1CCCN1C(=O)Cc1cccnc1`, the bioavailability in series [1] is 10%. The EC50 was more than 10 µM in series [2] and 0.000784 µM in the series on Hepatitis C virus. The compound also showed a half-life in [3] of 9.3 h. For the same compound, the AUC in series [4] worked out at 322 ng·h/mL; in [9], 3080 ng·h/mL. In [5], this compound yielded a solubility of 53 µg/mL (≈ 82.5 µM). Also, in [14], the Papp worked out at 1.6 ×10⁻⁶ cm/s. This compound displayed a Cmax in series [6] of 120 ng/mL. Further, the Vdss with Rattus norvegicus [7] worked out at 2.9 L/kg. The remaining at 10 min in series [8] amounted to 88%. This compound came in with a CC50 at 72 h in series [10] of more than 10 µM.
Take `O=C(Nc1ccc(/C=C/c2ccc(NC(=O)[C@@H]3CCCN3C(=O)c3ccc4occc4c3)cc2)cc1)[C@@H]1CCCN1C(=O)c1ccc2occc2c1`: the EC50 in series [2] was more than 10 µM; in the series with Hepatitis C virus, 0.056 µM. The compound also had a CC50 at 72 h in series [10] of more than 10 µM.
Regarding `Cc1nc2ccccn2c1C(=O)N1CCC[C@H]1C(=O)Nc1ccc(/C=C/c2ccc(NC(=O)[C@@H]3CCCN3C(=O)c3c(C)nc4ccccn34)cc2)cc1`, the EC50 in series [2] was more than 10 µM; in the series on Hepatitis C virus, 0.0868 µM. In series [10], this compound yielded a CC50 at 72 h of more than 10 µM.
In the case of `O=C(Nc1ccc(/C=C/c2ccc(NC(=O)[C@@H]3CCCN3C(=O)c3cccc4ccccc34)cc2)cc1)[C@@H]1CCCN1C(=O)c1cccc2ccccc12`, the EC50 in series [2] is more than 10 µM; in the series on Hepatitis C virus, 1.63 µM. The compound further registered a CC50 at 72 h in series [10] of more than 10 µM.
For `O=C(Nc1ccc(/C=C/c2ccc(NC(=O)[C@@H]3CCCN3C(=O)c3ccc4ccccc4c3)cc2)cc1)[C@@H]1CCCN1C(=O)c1ccc2ccccc2c1`, the figures for the EC50 (in series [2]; in the series with Hepatitis C virus) were more than 10 µM and 10 µM, respectively. Besides, the CC50 at 72 h in [10] is more than 10 µM.
Take `CCc1ccccc1C(=O)N1CCC[C@H]1C(=O)Nc1ccc(/C=C/c2ccc(NC(=O)[C@@H]3CCCN3C(=O)c3ccccc3CC)cc2)cc1`: the results for the EC50 (in [2]; with Hepatitis C virus) were more than 10 µM and 1.13 µM, respectively. In series [10], this compound displayed a CC50 at 72 h of more than 10 µM.
As for `O=C(Nc1ccc(/C=C/c2ccc(NC(=O)[C@@H]3CCCN3C(=O)CC3CC3)cc2)cc1)[C@@H]1CCCN1C(=O)CC1CC1`, the AUC in series [18] was determined as 18500 ng·h/mL; in series [22], 11900 ng·h/mL. In [19], this compound had a bioavailability of 64%. In addition, the EC50 was more than 10 µM in series [2] and 0.062 µM in the series on Hepatitis C virus. This compound yielded a Vdss with Rattus norvegicus [20] of 0.8 L/kg. Besides, the solubility in series [5] was 4.4 µg/mL (≈ 7.74 µM). In series [14], the Papp worked out at 0.4 ×10⁻⁶ cm/s. Further, the remaining at 10 min in series [8] is 84%. In series [21], the half-life is 4.9 h. In series [23], this compound gave a Cmax of 1500 ng/mL. The compound further displayed a cytotoxic concentration (CC50) at 72 h in series [10] of more than 10 µM.
